The RNAGym collection of RNA variant scans (doi:10.1126/science.aae0568)
Fewer inactive variants are shown than the library holds.

B1: tRNA (parent)
chain: GUUCCGUUGGCGUAAUGGUAACGCGUCUCCCUCCUAAGGAGAAGACUGCGGGUUCGAGUCCCGUACGGAACG

Variants of: B1
Experiment: yeast fitness relative to wild type (ratio to wild type); higher = fitter; tRNA-Arg(CCU), competitive growth, 37 C, YPD
Method in brief: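 Changes in genotype frequencies gave Darwinian fitness relative to wild type. Frequencies were read by 100-nucleotide paired-end sequencing of gene amplicons before and after pooled Saccharomyces cerevisiae strains, carrying tRNA-Arg(CCU) gene variants at the native locus, were competed in YPD at 37°C for 24 hours in six replicates. A genotype was kept only with ≥ 100 starting reads, and estimates < 0.5 were set to 0.5.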

| Variant | yeast fitness |
| --- | --- |
| C4U C11A A37C G67C | ≤ 0.5 |
| C4U G6A A40G A43G C49U | ≤ 0.5 |
| C4G U26A U32C | 0.565 |
| C4G U13A U54A | ≤ 0.5 |
| C4G G17A C34A A43G | 0.633 |
| C4G C30G A69C A70G | ≤ 0.5 |
| C4G C30G | 0.713 |
| C4U A20U U53C C61U | 0.627 |
| C4G U7G A36C | ≤ 0.5 |
| C4U C22G A57U G63C | ≤ 0.5 |
| C4U G10A | 0.644 |
| C4U A15U C30A A40G C66U A70G | ≤ 0.5 |
| C4G U19C C24U | 0.619 |
| C4U C5G C31G G50C | ≤ 0.5 |
| C4G U8C C22G A42C | ≤ 0.5 |
| C4G U26A C27U A43G C55U C66U | ≤ 0.5 |
| C4U A21G C46A | 0.899 |
| C4G U7G G9A A20G C22A G41A | ≤ 0.5 |
| C4G U16A A21C C24G A37U C55U | ≤ 0.5 |
| C4U A36C U59A | ≤ 0.5 |
| C4G G18C C24G C29G | ≤ 0.5 |
| C4G G25C C46U G50A | 0.636 |
| C4U C11U G23C A37U G44A | ≤ 0.5 |
| C4U C24U | 0.944 |

| Variant | yeast fitness |
| --- | --- |
| C4U C24G | 0.591 |
| C4U C22U C55G | ≤ 0.5 |
| C4U C22U C55U | 0.544 |
| C4G U8C G48C | 0.568 |
| C4G G25C | 0.982 |
| C4U C5A A36C A42G G52A | 0.578 |
| C4U C34G A69C | 0.664 |
| C4U A14G A21G C49U | 0.677 |
| C4U C30A C61A A70U | 0.536 |
| C4G C30A A45U C55U | ≤ 0.5 |
| C4G C31U G48C | 0.647 |
| C4U C5G A40G G51C U59A C61A A69U | ≤ 0.5 |
| C4G G23C C61G | ≤ 0.5 |
| C4G C27G C46G U54C | 0.64 |
| C4G G17A A45C | ≤ 0.5 |
| C4U A40U G68U | 0.708 |
| C4G U8G U35C U53G | ≤ 0.5 |
| C4G U7G A20G A65U | ≤ 0.5 |
| C4U C29U C31A C55U A57C | ≤ 0.5 |
| C4U C30U C34U | ≤ 0.5 |
| C4U C30A C62U | 0.792 |
| C4U G6A C34U | ≤ 0.5 |
| C4U C5A C66U | 0.61 |
| C4U A20C C22U U47G G67A A69U | ≤ 0.5 |

| Variant | yeast fitness |
| --- | --- |
| C4U A21G C31G C34G | 0.596 |
| C4U A14U C46U | 0.577 |
| C4G G10A C30G A43G A57U | ≤ 0.5 |
| C4G U32C A70U | 0.742 |
| C4U C11G U16C C34A C60U A69G | ≤ 0.5 |
| C4U C34G | 0.768 |
| C4U C34U | 0.737 |
| C4G C30A C34U A37G | ≤ 0.5 |
| C4G G18C G68A | ≤ 0.5 |
| C4G C46A | 0.915 |
| C4G C46U | 0.861 |
| C4U A37G | 0.875 |
| C4G C29G G58A | 0.53 |
| C4U G6A G9A U13C U28C | ≤ 0.5 |
| C4G U7A U19C A20C C55A G68C | ≤ 0.5 |
| C4U A45U G68C | 0.7 |
| C4G U19G A43U | ≤ 0.5 |
| C4U C11G A20G C34U | ≤ 0.5 |
| C4U C22G A36C C62G A70C | ≤ 0.5 |
| C4G G6A C11U C61U | ≤ 0.5 |
| C4U C11G C29A U54A U59G | ≤ 0.5 |
| C4U C34G A37C | 0.539 |
| C4U C5U C31G A45G | ≤ 0.5 |
| C4G G17A G56C C60G C66U | ≤ 0.5 |

| Variant | yeast fitness |
| --- | --- |
| C4U C5G C29G C31G A37U C66A | ≤ 0.5 |
| C4G G17A A40G | ≤ 0.5 |
| C4G G17A C22A G38A C49U U53C | ≤ 0.5 |
| C4G U16C G41C C62U | ≤ 0.5 |
| C4U C31G C46U | 0.921 |
| C4U A15U U28C A57G C61G | ≤ 0.5 |
| C4U A15U C30A A40G C66U | 0.6 |
| C4U A14G A36C C46G C61G | 0.544 |
| C4U C5G G41A U59C | ≤ 0.5 |
| C4U A15C C30G G56A A69C A70G | ≤ 0.5 |
| C4U A57U | 0.635 |
| C4G U16C C29G A36U A70G | ≤ 0.5 |
| C4G G25A U28C A36C C60U U64A C66U | ≤ 0.5 |
| C4U C22G G48A C60G | ≤ 0.5 |
| C4U C24G U26A U28G A65U | ≤ 0.5 |
| C4G G10C C31U U53A | ≤ 0.5 |
| C4G U8C U59G | ≤ 0.5 |
| C4U A21G C46A G68U | 0.574 |
| C4U A20G C29G U32A C62A | ≤ 0.5 |
| C4G U13A G18A G52A C55G | ≤ 0.5 |
| C4G G12U A14C C49U C66U | ≤ 0.5 |
| C4G U8C U16A A21C C24G A37U C55U C62U A69U | ≤ 0.5 |
| C4G C29A C34U A36U G50A | 0.568 |
| C4U A42C C61G A65U | 0.62 |

| Variant | yeast fitness |
| --- | --- |
| C4U C27U U47C | 0.734 |
| C4U C11G C29A U54A A57U | ≤ 0.5 |
| C4U C29A C31G A42C A45U | ≤ 0.5 |
| C4U C31G C55U | 0.579 |
| C4U G6A U13C U28C | 0.616 |
| C4G G48A | 0.876 |
| C4U C22U C33U | 0.565 |
| C4U A36G C61U | 0.73 |
| C4U A14G C34G | ≤ 0.5 |
| C4U A42C A45G C66A A69U | ≤ 0.5 |
| C4G G52C | 0.655 |
| C4G C34U U35G A57G | ≤ 0.5 |
| C4U A40U G58C | 0.734 |
| C4U A21C C31A G56C | ≤ 0.5 |
| C4G G17C C22A C27G C33U C49G | ≤ 0.5 |
| C4U C11U C22G C61A | ≤ 0.5 |
| C4G C60U C61G | ≤ 0.5 |
| C4G U26A C27U A43G C55U C62U | 0.589 |
| C4U A20G C55U A65G | ≤ 0.5 |
| C4U A37C G41C | 0.577 |
| C4U A15G C33A U59C C60U | ≤ 0.5 |
| C4U A20C C55A | 0.721 |
| C4G C29A | 0.757 |
| C4U C31U | 0.966 |

| Variant | yeast fitness |
| --- | --- |
| C4G C29U A43G U53G G63A | ≤ 0.5 |
| C4U C27A C30U A37U C60G | 0.639 |
| C4U C66A | 0.746 |
| C4U A20U A40U G52A A69U | ≤ 0.5 |
| C4G C33U C55A | ≤ 0.5 |
| C4U | 0.989 |
| C4G G17C A20U A37C | 0.717 |
| C4G C24U U59C | ≤ 0.5 |
| C4G G6C U8G G17A U32C | ≤ 0.5 |
| C4U C24A C62U A69U | ≤ 0.5 |
| C4U G10A A15C A57C C66G | ≤ 0.5 |
| C4G G9A | 0.916 |
| C4G U7G C29A A65C | ≤ 0.5 |
| C4U C11A A37C C66A | 0.535 |
| C4U C60G G63A | 0.706 |
| C4U A37G G39C C61U | ≤ 0.5 |
| C4U G6A | 0.901 |
| C4U C29A G58A C61G A70U | 0.548 |
| C4U A15U U16A G23C A57U A69U | ≤ 0.5 |
| C4U C30G A36U C66A | ≤ 0.5 |
| C4U C30A U53C A70C | ≤ 0.5 |
| C4G G9C C34A A36G A40C | ≤ 0.5 |
| C4G C29A C46A G58A | 0.525 |
| C4U A21G C49U | 1.01 |

| Variant | yeast fitness |
| --- | --- |
| C4G G17A C29U C62U | ≤ 0.5 |
| C4U C24U U26C G68A | ≤ 0.5 |
| C4G C34G U59A | ≤ 0.5 |
| C4G G51U | 0.654 |
| C4G C33A | 0.653 |
| C4U C27A G51C | 0.562 |
| C4G U13A | 0.874 |
| C4G U59C | 0.771 |
| C4U C11G C29U | ≤ 0.5 |
| C4U A15C C34A G63C | ≤ 0.5 |
| C4G G41A A43C | ≤ 0.5 |
| C4U C11A G12A U28C G44C | ≤ 0.5 |
| C4G G50C | 0.679 |
| C4U C31U A37C | 0.532 |
| C4U C33A G48C | ≤ 0.5 |
| C4U A42G G58A | 0.717 |
| C4U C24U U54A | ≤ 0.5 |
| C4U G9A C61G | 0.566 |
| C4G U16A G63A | 0.534 |
| C4U A42U | 0.944 |
| C4G G12A G38C C66U | ≤ 0.5 |
| C4U C5G C29G C31G A37C | 0.627 |
| C4G G9C G41A | ≤ 0.5 |
